Assay results from ChEMBL document CHEMBL3526068, “In vitro investigation of human UDP-glucuronosyltransferase isoforms responsible for tacrolimus glucuronidation: predominant contribution of UGT1A4” (Drug Metab Dispos, 2011).

Assays:
UGT1A4*1 = assay: Activity of UGT1A4*1 mutant (unknown origin) overexpressed in HEK293 cells assessed as enzyme-mediated glucuronidation after 1 hr by Eadie-Hofstee plot analysis; type: ADME, cell-based; settings: human, HEK293 cells overexpressing UGT1A4*1
In short: (§1)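 Tacrolimus at 25–750 μM was incubated 1 h and glucuronide was measured by LC-MS/MS. A kinetic model was fitted, and Vmax was adjusted for UGT1A4 protein content. Data are mean ± SD of triplicates from three independent experiments.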

[1] = target: T1, UDP-glucuronosyltransferase 1A4 (Homo sapiens, UniProt P22310); assay: Activity at human recombinant UGT1A4 assessed as enzyme-mediated tacrolimus glucuronide formation at 200 uM after 16 hrs by LC-MS analysis; type: ADME
T1 sequence (P22310 whole entry): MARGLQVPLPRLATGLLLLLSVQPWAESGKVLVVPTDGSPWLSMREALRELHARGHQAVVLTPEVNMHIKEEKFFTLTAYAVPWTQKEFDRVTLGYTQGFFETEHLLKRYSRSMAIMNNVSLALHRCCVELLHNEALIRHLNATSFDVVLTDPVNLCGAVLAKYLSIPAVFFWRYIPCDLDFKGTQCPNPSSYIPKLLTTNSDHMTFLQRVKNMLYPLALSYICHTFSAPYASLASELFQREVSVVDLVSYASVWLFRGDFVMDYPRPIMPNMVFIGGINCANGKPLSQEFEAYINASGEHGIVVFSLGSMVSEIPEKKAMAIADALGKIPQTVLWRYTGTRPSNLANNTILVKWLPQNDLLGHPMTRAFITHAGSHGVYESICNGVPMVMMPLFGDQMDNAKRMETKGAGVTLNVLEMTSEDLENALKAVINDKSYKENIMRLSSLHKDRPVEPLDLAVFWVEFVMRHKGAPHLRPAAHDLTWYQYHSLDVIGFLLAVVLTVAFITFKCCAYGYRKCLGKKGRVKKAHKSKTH
In short: (§2)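 Microsomes from human liver, kidney and intestine, or from HEK293 cells overexpressing individual UGT1A or UGT2B enzymes, were prepared by differential centrifugation. They were incubated 16 h at 37°C with 200 μM tacrolimus. Tacrolimus glucuronide was detected by LC-MS/MS (C8 column, ammonium acetate/acetic acid–methanol gradient, positive electrospray), with CsA d4 as a marker.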

[2] = target: UDP-glucuronosyltransferase 1A4 (Homo sapiens, UniProt P22310, L48V); assay: Activity of UGT1A4*3 mutant (unknown origin) overexpressed in HEK293 cells assessed as enzyme-mediated glucuronidation at 25 to 750 uM after 1 hr by Eadie-Hofstee plot analysis; type: ADME, cell-based; settings: hek293, 1 h; in short: as §1
[3] = Drug metabolism in human intestine assessed as glucuronidation at 25 to 750 uM after 1 hr by Eadie-Hofstee plot analysis; type: ADME, tissue-based
In short: (§3)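 Pooled human intestine microsomes were incubated 1 h with tacrolimus at 25–750 μM. Glucuronide formation was measured by LC-MS/MS, and kinetic parameters came from a selected enzyme kinetic model fit. Data are mean ± SD of triplicate determinations from three independent experiments.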

[4] = Activity of UGT1A4*4 mutant (unknown origin) overexpressed in HEK293 cells assessed as enzyme-mediated glucuronidation at 25 to 750 uM after 1 hr by Eadie-Hofstee plot analysis; type: ADME, cell-based; settings: human, hek293, 1 h; in short: as §1
UGT1A4*4 = assay: Activity of UGT1A4*4 mutant (unknown origin) overexpressed in HEK293 cells assessed as enzyme-mediated glucuronidation after 1 hr by Eadie-Hofstee plot analysis; type: ADME, cell-based; settings: human, HEK293 cells overexpressing UGT1A4*4; in short: as §1
[5] = Drug metabolism in human intestine microsomes assessed as glucuronidation at 200 uM after 16 hrs by LC-MS analysis; type: ADME; in short: as §2
Liver microsome = assay: Drug metabolism in human liver microsomes assessed as glucuronidation at 200 uM after 16 hrs by LC-MS analysis; type: ADME; in short: as §2
[6] = Drug metabolism in human intestine assessed as glucuronidation after 1 hr by Eadie-Hofstee plot analysis; type: ADME, tissue-based; in short: as §3
[7] = target: UDP-glucuronosyltransferase 1A4 (Homo sapiens, UniProt P22310, P24T); assay: Activity of UGT1A4*2 mutant (unknown origin) overexpressed in HEK293 cells assessed as enzyme-mediated glucuronidation at 25 to 750 uM after 1 hr by Eadie-Hofstee plot analysis; type: ADME, cell-based; settings: hek293, 1 h; in short: as §1
[8] = Activity of UGT1A4*1 mutant (unknown origin) overexpressed in HEK293 cells assessed as enzyme-mediated glucuronidation at 25 to 750 uM after 1 hr by Eadie-Hofstee plot analysis; type: ADME, cell-based; settings: human, hek293, 1 h; in short: as §1
[9] = target: T2, UDP-glucuronosyltransferase 2B7 (Homo sapiens, UniProt P16662); assay: Drug metabolism in human kidney microsomes assessed as UGT2B7-mediated tacrolimus glucuronide formation at 200 uM after 16 hrs by LC-MS analysis; type: ADME; in short: as §2
T2 sequence (P16662 whole entry): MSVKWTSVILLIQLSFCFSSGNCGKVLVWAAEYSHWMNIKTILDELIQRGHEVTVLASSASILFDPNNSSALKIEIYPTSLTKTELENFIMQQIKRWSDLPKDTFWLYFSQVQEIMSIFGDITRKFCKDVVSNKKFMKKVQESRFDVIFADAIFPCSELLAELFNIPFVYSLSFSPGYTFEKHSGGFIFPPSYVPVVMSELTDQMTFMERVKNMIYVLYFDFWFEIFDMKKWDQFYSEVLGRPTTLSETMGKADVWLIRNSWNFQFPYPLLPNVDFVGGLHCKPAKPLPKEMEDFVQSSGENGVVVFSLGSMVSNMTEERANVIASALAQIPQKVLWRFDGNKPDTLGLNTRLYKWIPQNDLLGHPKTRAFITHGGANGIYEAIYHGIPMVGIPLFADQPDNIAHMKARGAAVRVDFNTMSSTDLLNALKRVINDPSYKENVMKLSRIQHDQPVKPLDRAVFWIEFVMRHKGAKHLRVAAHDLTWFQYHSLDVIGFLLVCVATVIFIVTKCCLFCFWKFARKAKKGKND

[10] = system: C=CC[C@@H]1/C=C(\C)C[C@H](C)C[C@H](OC)[C@H]2O[C@@](O)(C(=O)C(=O)N3CCCC[C@H]3C(=O)O[C@H](/C(C)=C/[C@@H]3CC[C@@H](O)[C@H](OC)C3)[C@H](C)[C@@H](O)CC1=O)[C@H](C)C[C@@H]2OC; assay: Activity of UGT1A4*3 mutant (unknown origin) overexpressed in HEK293 cells assessed as enzyme-mediated glucuronidation after 1 hr by Eadie-Hofstee plot analysis; type: ADME, cell-based, Homo sapiens; in short: as §1
[11] = system: C=CC[C@@H]1/C=C(\C)C[C@H](C)C[C@H](OC)[C@H]2O[C@@](O)(C(=O)C(=O)N3CCCC[C@H]3C(=O)O[C@H](/C(C)=C/[C@@H]3CC[C@@H](O)[C@H](OC)C3)[C@H](C)[C@@H](O)CC1=O)[C@H](C)C[C@@H]2OC; assay: Activity of UGT1A4*2 mutant (unknown origin) overexpressed in HEK293 cells assessed as enzyme-mediated glucuronidation after 1 hr by Eadie-Hofstee plot analysis; type: ADME, cell-based, Homo sapiens; in short: as §1

Chain of UDP-glucuronosyltransferase 1A4 (Homo sapiens, UniProt P22310, P24T) (P22310 whole entry P24T): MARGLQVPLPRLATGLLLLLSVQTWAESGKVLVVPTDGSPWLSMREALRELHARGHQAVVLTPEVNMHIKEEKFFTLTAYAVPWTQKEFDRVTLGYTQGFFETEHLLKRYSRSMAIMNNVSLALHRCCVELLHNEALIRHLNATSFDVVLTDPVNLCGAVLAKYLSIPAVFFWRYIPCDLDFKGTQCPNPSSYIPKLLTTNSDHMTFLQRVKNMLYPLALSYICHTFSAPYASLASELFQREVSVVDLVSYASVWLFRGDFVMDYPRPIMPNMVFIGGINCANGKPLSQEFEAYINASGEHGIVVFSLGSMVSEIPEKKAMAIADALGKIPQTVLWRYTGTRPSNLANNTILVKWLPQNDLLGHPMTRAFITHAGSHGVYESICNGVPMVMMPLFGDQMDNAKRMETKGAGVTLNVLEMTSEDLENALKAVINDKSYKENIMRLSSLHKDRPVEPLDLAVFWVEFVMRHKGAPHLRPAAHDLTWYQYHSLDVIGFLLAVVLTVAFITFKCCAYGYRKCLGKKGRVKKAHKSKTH
Chain of UDP-glucuronosyltransferase 1A4 (Homo sapiens, UniProt P22310, L48V) (P22310 29-534 L48V limits assumed): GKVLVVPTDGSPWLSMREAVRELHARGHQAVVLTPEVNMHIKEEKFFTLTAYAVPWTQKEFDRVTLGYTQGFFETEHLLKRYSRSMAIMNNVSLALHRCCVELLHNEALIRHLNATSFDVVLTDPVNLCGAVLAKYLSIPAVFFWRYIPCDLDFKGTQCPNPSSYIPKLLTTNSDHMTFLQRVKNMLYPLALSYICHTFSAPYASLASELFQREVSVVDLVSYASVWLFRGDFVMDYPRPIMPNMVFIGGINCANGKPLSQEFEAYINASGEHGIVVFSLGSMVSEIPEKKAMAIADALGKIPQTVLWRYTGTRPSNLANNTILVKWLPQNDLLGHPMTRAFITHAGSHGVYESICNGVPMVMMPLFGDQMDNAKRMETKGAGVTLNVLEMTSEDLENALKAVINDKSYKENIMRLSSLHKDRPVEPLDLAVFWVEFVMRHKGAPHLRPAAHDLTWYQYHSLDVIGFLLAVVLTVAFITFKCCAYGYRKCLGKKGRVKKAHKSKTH

With `C=CC[C@@H]1/C=C(\C)C[C@H](C)C[C@H](OC)[C@H]2O[C@@](O)(C(=O)C(=O)N3CCCC[C@H]3C(=O)O[C@H](/C(C)=C/[C@@H]3CC[C@@H](O)[C@H](OC)C3)[C@H](C)[C@@H](O)CC1=O)[C@H](C)C[C@@H]2OC` [TACROLIMUS ANHYDROUS] the Km at 1 h (UGT1A4*1) was 91 µM, the Drug metabolism [1] was “metabolite_detected” and the Vmax [2] was 2.23 area/min/mg. It also gave a Vmax [3] of 0.04 area/min/mg, a Vmax [4] of 3.14 area/min/mg and a Km at 1 h (UGT1A4*4) of 101 µM. For the same compound, the Drug metabolism [5] was “metabolite_detected”, the Drug metabolism (Liver microsome) was “metabolite_detected” and the Km at 1 h [6] was 51.8 µM. For the same compound, the Vmax [7] was 1.65 area/min/mg, the Vmax [8] was 1.65 area/min/mg and the Drug metabolism [9] was “metabolite_not_detected”.

“UDP-glucuronosyltransferase 1A4 (Homo sapiens; L48V)” showed a Km [10] of 126 µM.

“UDP-glucuronosyltransferase 1A4 (Homo sapiens; P24T)” gave a Km [11] of 114 µM.
